Compound activity (PubChem)
T cruzi HTS = blocks T. cruzi growth inside host cells | intracellular Trypanosoma cruzi in host cells, plate reader | activity score (inhibition), % at 5.01 µM | 22,000 tested, 4.9% active | AID 651903; in the data active means activity score above about 55%;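 further: parasites and compound incubated about four days before reading; 0% = median of neutral control wells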
INS-1E ATP HTS = rescue of cytokine-induced death in INS-1E beta cells | protection from cytokine-induced ATP loss, % at 10 µM | INS-1E cytokine-induced death, ATP luminescence, 48 h; normalised: neutral wells 0, positive control 100 | 20,000 tested, 0.1% active | AID 488910;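 active means mean replicate protection from cytokine-induced ATP loss at least 50% and at least 75% of replicates each reaching 50%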
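Assay system – rat INS-1E insulinoma cell line · Quantity – 8000 cells per well · Buffer or medium – RPMI without phenol red, 5% FBS · Schedule – 48 h co-treatment, 10 min post-lysis read · Technique – luminescent ATP assay (CellTiter-Glo)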
A1 apoptosis 2 = compounds inhibiting A1, read as caspase activation; MEF A1-2A-BIM cells, caspase-Glo luminescence, 3 h; percent of clofoctol response, DMSO zero; caspase activation, % (no concentration beside the values); 24,000 tested, under 10 active; AID 2465; in the data active means caspase activation above about 5.9%
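Material: mouse embryonic fibroblasts co-expressing A1 and BIM (A1-2A-BIM), primed for A1 dependence / Quantity: 2500 cells/well / Buffer or medium: RPMI-1640 growth medium with 10% FBS / Doses: 50 nL compound per well, pinned / Schedule: 3 h compound exposure at 37 °C / Signal: Caspase-Glo luminescence (DEVD substrate) / Measure: Caspase-3/7 activation, seen as rise in luminescence signal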
Numbers without * were called inactive; ? = inconclusive; / = no result given. Shown is part of a subset that was picked to be rich in hits.

SMILES	T cruzi HTS	INS-1E ATP HTS	A1 apoptosis 2
C[C@@H]1CN([C@@H](C)CO)C(=O)Cc2cc(NC(=O)Nc3cccc4ccccc34)ccc2O[C@@H]1CN(C)Cc1ccc(Oc2ccccc2)cc1	68*	-1	/
C[C@@H]1CN([C@@H](C)CO)C(=O)Cc2cc(NS(=O)(=O)c3ccc(Cl)cc3)ccc2O[C@@H]1CN(C)Cc1ccc(C(F)(F)F)cc1	58*	-20	0
O=C(N/N=C/c1ccc(O)cc1)c1ccccc1O	-24	-30	-6
C[C@@H]1CN([C@@H](C)CO)C(=O)Cc2cc(NS(=O)(=O)c3ccccc3)ccc2O[C@@H]1CN(C)Cc1ccc(C(F)(F)F)cc1	-7	5	0
COc1ccc(S(=O)(=O)Nc2ccc3c(c2)CC(=O)N([C@@H](C)CO)C[C@H](C)[C@H](CN(C)Cc2ccc(C(F)(F)F)cc2)O3)cc1	47	-32	1
O=C(N/N=C/c1cccnc1)c1ccccc1O	/	/	-4
C[C@H]1CN([C@@H](C)CO)C(=O)Cc2cc(NC(=O)Nc3ccc(C(F)(F)F)cc3)ccc2O[C@@H]1CN(C)Cc1ccc2c(c1)OCO2	18	-7	/
C[C@@H]1CN([C@@H](C)CO)C(=O)Cc2cc(NC(=O)Cc3ccccc3)ccc2O[C@@H]1CN(C)Cc1ccccc1	1	0	/
O=C(CCCCCC(=O)Nc1ccccc1O)N/N=C/c1ccccc1O	/	/	0
C[C@H](CO)N1C[C@H](C)[C@H](CN(C)C)Oc2ncc(-c3cccc(C(F)(F)F)c3)cc2C1=O	81*	/	1
C[C@@H]1CN([C@H](C)CO)C(=O)Cc2cc(NC(=O)Nc3ccccc3)ccc2O[C@@H]1CN(C)Cc1ccc(C(=O)Nc2ccccc2N)cc1	64*	0	-1
CC(C)NC(=O)Nc1ccc2c(c1)C(=O)N([C@@H](C)CO)C[C@H](C)[C@H](CN(C)Cc1ccc(C(=O)Nc3ccccc3N)cc1)O2	?	-12	/
C[C@H](CO)N1C[C@H](C)[C@H](CN(C)C(=O)Cc2ccccc2)OCCCC[C@H](C)Oc2ccc(NC(=O)Nc3ccc4c(c3)OCO4)cc2C1=O	/	/	0
Cc1cc(C(=O)Nc2cccc3c2O[C@H](CN(C)Cc2ccc(C(F)(F)F)cc2)[C@@H](C)CN([C@H](C)CO)C3=O)n(C)n1	69*	-18	1
C[C@H]1CN([C@@H](C)CO)C(=O)Cc2cc(NC(=O)Cc3cn(C)c4ccccc34)ccc2O[C@H]1CN(C)Cc1ccc(C(F)(F)F)cc1	75*	-52	2
C[C@@H]1CN([C@@H](C)CO)C(=O)c2cccc(NC(=O)c3ccc(-c4nccs4)cc3)c2O[C@H]1CN(C)Cc1ccc(Oc2ccccc2)cc1	62*	-29	/
CO[C@H]1O[C@H](CO)[C@@H](OC(=O)CCc2ccccc2)[C@H](OC(=O)c2cc3ccccc3[nH]2)[C@H]1OC(=O)c1cc2ccccc2[nH]1	/	/	0
O=C(N/N=C/c1cccc(Br)c1)c1ccccn1	-6	-1	-3
O=C(O)CCCCCCC(=O)N/N=C/c1ccccc1O	-16	-5	1
C#CCOc1ccc(/C=N/NC(=O)c2ccccc2O)cc1	-20	-30	-10
C[C@H](CO)N1C[C@H](C)[C@@H](CN(C)Cc2ccc(C(=O)O)cc2)Oc2c(NC(=O)Nc3ccc(C(F)(F)F)cc3)cccc2C1=O	-12	6	2
C[C@@H]1CN([C@@H](C)CO)C(=O)c2cccc(NC(=O)Nc3ccc(C(F)(F)F)cc3)c2O[C@H]1CN(C)Cc1ccc(Cl)c(Cl)c1	78*	-52	-1
CCOc1cccc(/C=N/NC(=O)CCCCC(=O)NO)c1OCC	-7	81*	-1
C[C@@H]1CN([C@H](C)CO)C(=O)c2cccc(NS(=O)(=O)c3ccc(F)cc3)c2O[C@@H]1CN(C)Cc1ccc(C(=O)Nc2ccccc2N)cc1	60*	27	-1
C#CCN([C@H](/C=C/C1CC1)[C@@H](O)Cc1ccccc1)[C@@H](Cc1ccc(N=[N+]=[N-])cc1)C(=O)OC	/	/	0
O=C(CCCCCC(=O)Nc1ccccc1O)N/N=C/c1cccnc1	/	/	3
C[C@@H]1CN([C@@H](C)CO)C(=O)c2cccc(NC(=O)c3nc4ccccc4s3)c2O[C@@H]1CN(C)CC1CCCCC1	76*	-48	/
Cc1ccc(/C=N/NC(=O)CCCCCCC(=O)NO)o1	/	/	0
